Assay results taken from ChEMBL document CHEMBL1139414, “Conformationally constrained analogues of diacylglycerol. 29. Cells sort diacylglycerol-lactone chemical zip codes to produce diverse and selective biological activities” (J Med Chem, 2008).

Key:
[1] = target: Protein kinase C alpha type (Mus musculus, UniProt P20444); experiment: Displacement of [3H]PDBu form mouse PKCalpha by scintillation counting
In short: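 Partially purified mouse PKCα; competition with [³H]PDBU. ID50 obtained by fitting a sigmoidal competition curve and converted to Ki = ID50/(1+L/Kd). Pure compounds tested at 6–7 concentrations; crude library compounds at a single 1 μM concentration. Triplicates per concentration, at least three experiments; mean ± SEM.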

[2] = target: T1, Ras guanyl-releasing protein 3 (Homo sapiens, UniProt Q8IV61); experiment: Binding affinity to RasGRP3
T1 sequence (Q8IV61 whole entry): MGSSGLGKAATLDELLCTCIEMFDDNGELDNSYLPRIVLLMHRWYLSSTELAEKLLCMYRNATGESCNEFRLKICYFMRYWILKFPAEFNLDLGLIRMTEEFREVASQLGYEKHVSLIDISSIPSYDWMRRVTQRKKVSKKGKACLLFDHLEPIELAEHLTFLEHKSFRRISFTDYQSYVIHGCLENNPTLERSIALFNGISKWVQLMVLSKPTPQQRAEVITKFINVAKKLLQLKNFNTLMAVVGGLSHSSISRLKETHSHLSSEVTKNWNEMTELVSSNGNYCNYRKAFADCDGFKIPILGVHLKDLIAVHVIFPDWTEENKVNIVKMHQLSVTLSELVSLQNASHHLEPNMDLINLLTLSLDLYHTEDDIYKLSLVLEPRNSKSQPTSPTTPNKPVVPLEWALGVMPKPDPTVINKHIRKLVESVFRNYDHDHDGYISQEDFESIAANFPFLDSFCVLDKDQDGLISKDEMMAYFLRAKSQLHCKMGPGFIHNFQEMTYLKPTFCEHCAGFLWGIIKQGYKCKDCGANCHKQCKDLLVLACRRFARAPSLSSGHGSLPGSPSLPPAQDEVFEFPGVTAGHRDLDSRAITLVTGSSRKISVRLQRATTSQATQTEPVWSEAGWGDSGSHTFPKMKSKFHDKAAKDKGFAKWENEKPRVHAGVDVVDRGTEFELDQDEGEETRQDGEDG

SMILES | Ki [1] | Ki [2]
CN(C)c1cccc(C(=O)OCC2(CO)C/C(=C\c3ccc([N+](=O)[O-])cc3)C(=O)O2)c1 (racemic) | 31.8 nM | 2.3 nM
CN(C)c1ccccc1C(=O)OCC1(CO)C/C(=C\c2ccccc2[N+](=O)[O-])C(=O)O1 (racemic) | 134 nM | 9.4 nM
CN(C)c1cccc(C(=O)OCC2(CO)C/C(=C\c3cccc([N+](=O)[O-])c3)C(=O)O2)c1 (racemic) | 63 nM | 5.3 nM
CN(C)c1ccccc1C(=O)OCC1(CO)C/C(=C\c2cccc([N+](=O)[O-])c2)C(=O)O1 (racemic) | 44 nM | 3.9 nM
CN(C)c1ccc(C(=O)OCC2(CO)C/C(=C\c3cccc([N+](=O)[O-])c3)C(=O)O2)cc1 (racemic) | 72.4 nM | 8 nM
CN(C)c1ccc(C(=O)OCC2(CO)C/C(=C\c3ccccc3[N+](=O)[O-])C(=O)O2)cc1 (racemic) | 54.5 nM | 14.4 nM
CN(C)c1ccccc1C(=O)OCC1(CO)C/C(=C\c2ccc([N+](=O)[O-])cc2)C(=O)O1 (racemic) | 38.5 nM | 1.8 nM
CN(C)c1cccc(C(=O)OCC2(CO)C/C(=C\c3ccccc3[N+](=O)[O-])C(=O)O2)c1 (racemic) | 116 nM | 16.4 nM
CCCCC(CC)C(=O)OCC1(CO)C/C(=C\c2ccc(Cl)c(F)c2)C(=O)O1 (racemic; form 1) | 12.4 nM | 
CCCC(CCC)C(=O)OCC1(CO)C/C(=C\c2ccc(F)cc2)C(=O)O1 (racemic; form 1) | 5.53 nM | 
CC(C)(C)C(=O)OCC1(CO)C/C(=C\c2ccc(F)c(Cl)c2)C(=O)O1 (racemic; form 1) | 10.9 nM | 
CN(C)c1ccc(/C=C2\CC(CO)(COC(=O)c3ccc(N(C)C)cc3)OC2=O)cc1 (racemic; form 1) | 102 nM | 4.68 nM
CCCC(CCC)C(=O)OCC1(CO)C/C(=C\c2ccc(C(F)(F)F)cc2)C(=O)O1 (racemic; form 1) | 2.96 nM | 
CCCC(CCC)C(=O)OCC1(CO)C/C(=C\c2ccc(Cl)c(F)c2)C(=O)O1 (racemic; form 1) | 3.38 nM | 
COc1ccc(/C=C2\CC(CO)(COC(=O)c3ccc(N(C)C)cc3)OC2=O)cc1 (racemic; form 1) | 48 nM | 
CCCCC(CC)C(=O)OCC1(CO)C/C(=C/c2ccc(C(F)(F)F)cc2)C(=O)O1 (racemic; form 1) | 15.5 nM | 
COc1ccc(/C=C2\CC(CO)(COC(=O)c3ccc(OC)cc3)OC2=O)cc1 (racemic; form 1) | 129 nM | 
COc1ccc(/C=C2\CC(CO)(COC(=O)c3c(C(C)C)cc(C(C)C)cc3C(C)C)OC2=O)cc1 (racemic; form 1) | 8 nM | 
CCCCC(/C=C1/CC(CO)(COC(=O)c2ccc(N(C)C)cc2)OC1=O)CC (racemic; form 1) | 466 nM | 
CCCCCC/C=C1/CC(CO)(COC(=O)c2c(C(C)C)cc(C(C)C)cc2C(C)C)OC1=O (racemic; form 1) | 2.5 nM | 
CCCCC(/C=C1/CC(CO)(COC(=O)c2ccc([N+](=O)[O-])cc2)OC1=O)CC (racemic; form 1) | 460 nM | 

SMILES | Ki [1] | Ki [2]
CC(C)C(=O)OCC1(CO)C/C(=C/c2ccccc2C(F)(F)F)C(=O)O1 (racemic; form 1) | 310 nM | 
CCCC(CCC)C(=O)OCC1(CO)C/C(=C\c2ccc(F)c(Br)c2)C(=O)O1 (racemic; form 1) | 8.1 nM | 
CCCCC(CC)C(=O)OCC1(CO)C/C(=C\c2ccc(Cl)cc2)C(=O)O1 (racemic; form 1) | 12.7 nM | 
COc1ccc(C(=O)OCC2(CO)C/C(=C\c3ccc([N+](=O)[O-])cc3)C(=O)O2)cc1 (racemic; form 1) | 281 nM | 
CN(C)c1ccc(C(=O)OCC2(CO)C/C(=C\c3ccc([N+](=O)[O-])cc3)C(=O)O2)cc1 (racemic; form 1) | 127 nM | 3.8 nM
CC(C)(C)C(=O)OCC1(CO)C/C(=C\c2ccc(Cl)c(F)c2)C(=O)O1 (racemic; form 1) | 7.9 nM | 
COc1ccc(C(=O)OCC2(CO)C/C(=C\c3ccc(N(C)C)cc3)C(=O)O2)cc1 (racemic; form 1) | 103 nM | 
CCCCC(CC)C(=O)OCC1(CO)C/C(=C\c2ccc(N(C)C)cc2)C(=O)O1 (racemic; form 1) | 12.9 nM | 
COc1ccc(/C=C2\CC(CO)(COC(=O)c3c(C)cc(C)cc3C)OC2=O)cc1 (racemic; form 1) | 3.7 nM | 
CCCC(CCC)C(=O)OCC1(CO)C/C(=C\c2ccc(F)c(Cl)c2)C(=O)O1 (racemic; form 1) | 2.45 nM | 
CN(C)c1ccc(/C=C2\CC(CO)(COC(=O)c3ccc([N+](=O)[O-])cc3)OC2=O)cc1 (racemic; form 1) | 213 nM | 
CCC(C(=O)OCC1(CO)C/C(=C\c2ccc(-c3ccc(C(F)(F)F)cc3)cc2)C(=O)O1)c1ccccc1 (racemic; form 1) | 108 nM | 
O=C1OC(CO)(COC(=O)c2ccc([N+](=O)[O-])cc2)C/C1=C\c1ccc([N+](=O)[O-])cc1 (racemic; form 1) | 660 nM | 
CCCCC(CC)C(=O)OCC1(CO)C/C(=C\c2ccc(F)c(Br)c2)C(=O)O1 (racemic; form 1) | 6.1 nM | 
CC(C)(C)C(=O)OCC1(CO)C/C(=C\c2ccc(Cl)c(F)c2)C(=O)O1 (racemic; form 2) | 28.8 nM | 
CN(C)c1ccc(C(=O)OCC2(CO)C/C(=C\c3ccc([N+](=O)[O-])cc3)C(=O)O2)cc1 (racemic; form 2) | 362 nM | 
CCCC(CCC)C(=O)OCC1(CO)C/C(=C\c2ccc(F)cc2)C(=O)O1 (racemic; form 2) | 17.1 nM | 
CC(C)(C)C(=O)OCC1(CO)C/C(=C\c2ccc(F)c(Cl)c2)C(=O)O1 (racemic; form 2) | 20.5 nM | 
CN(C)c1ccc(/C=C2\CC(CO)(COC(=O)c3ccc(N(C)C)cc3)OC2=O)cc1 (racemic; form 2) | 1080 nM | 
CCCC(CCC)C(=O)OCC1(CO)C/C(=C\c2ccc(C(F)(F)F)cc2)C(=O)O1 (racemic; form 2) | 16.6 nM | 
CCCC(CCC)C(=O)OCC1(CO)C/C(=C\c2ccc(Cl)c(F)c2)C(=O)O1 (racemic; form 2) | 21.5 nM | 

SMILES | Ki [1] | Ki [2]
COc1ccc(/C=C2\CC(CO)(COC(=O)c3ccc(N(C)C)cc3)OC2=O)cc1 (racemic; form 2) | 359 nM | 
CCCCC(CC)C(=O)OCC1(CO)C/C(=C/c2ccc(C(F)(F)F)cc2)C(=O)O1 (racemic; form 2) | 13.1 nM | 
COc1ccc(/C=C2\CC(CO)(COC(=O)c3ccc(OC)cc3)OC2=O)cc1 (racemic; form 2) | 332 nM | 
CC(CC(=O)OCC1(CO)C/C(=C/c2cccc(C(F)(F)F)c2)C(=O)O1)CC(C)(C)C (racemic; form 2) | 41 nM | 
COc1ccc(/C=C2\CC(CO)(COC(=O)c3c(C(C)C)cc(C(C)C)cc3C(C)C)OC2=O)cc1 (racemic; form 2) | 197 nM | 
CCCCC(/C=C1/CC(CO)(COC(=O)c2ccc(N(C)C)cc2)OC1=O)CC (racemic; form 2) | 134 nM | 
CCCCC(CC)C(=O)OCC1(CO)C/C(=C\c2ccc(Cl)c(F)c2)C(=O)O1 (racemic; form 2) | 4.89 nM | 
CCCCCC/C=C1/CC(CO)(COC(=O)c2c(C(C)C)cc(C(C)C)cc2C(C)C)OC1=O (racemic; form 2) | 126 nM | 
CCCCC(/C=C1/CC(CO)(COC(=O)c2ccc([N+](=O)[O-])cc2)OC1=O)CC (racemic; form 2) | 334 nM | 
CC(C)C(=O)OCC1(CO)C/C(=C/c2ccccc2C(F)(F)F)C(=O)O1 (racemic; form 2) | 158 nM | 
CCCC(CCC)C(=O)OCC1(CO)C/C(=C\c2ccc(F)c(Br)c2)C(=O)O1 (racemic; form 2) | 2.66 nM | 
CCCCC(CC)C(=O)OCC1(CO)C/C(=C\c2ccc(Cl)cc2)C(=O)O1 (racemic; form 2) | 2.9 nM | 
COc1ccc(C(=O)OCC2(CO)C/C(=C\c3ccc([N+](=O)[O-])cc3)C(=O)O2)cc1 (racemic; form 2) | 103 nM | 
COc1ccc(C(=O)OCC2(CO)C/C(=C\c3ccc(N(C)C)cc3)C(=O)O2)cc1 (racemic; form 2) | 890 nM | 
CCCCC(CC)C(=O)OCC1(CO)C/C(=C\c2ccc(N(C)C)cc2)C(=O)O1 (racemic; form 2) | 96 nM | 
COc1ccc(/C=C2\CC(CO)(COC(=O)c3c(C)cc(C)cc3C)OC2=O)cc1 (racemic; form 2) | 119 nM | 
CCCC(CCC)C(=O)OCC1(CO)C/C(=C\c2ccc(F)c(Cl)c2)C(=O)O1 (racemic; form 2) | 9.3 nM | 
CN(C)c1ccc(/C=C2\CC(CO)(COC(=O)c3ccc([N+](=O)[O-])cc3)OC2=O)cc1 (racemic; form 2) | 1230 nM | 
CCC(C(=O)OCC1(CO)C/C(=C\c2ccc(-c3ccc(C(F)(F)F)cc3)cc2)C(=O)O1)c1ccccc1 (racemic; form 2) | 18.3 nM | 
O=C1OC(CO)(COC(=O)c2ccc([N+](=O)[O-])cc2)C/C1=C\c1ccc([N+](=O)[O-])cc1 (racemic; form 2) | 127 nM | 2.22 nM
CCCCC(CC)C(=O)OCC1(CO)C/C(=C\c2ccc(F)c(Br)c2)C(=O)O1 (racemic; form 2) | 2.07 nM | 
